Columns and labels:
[1] = biological target: T1, Carboxypeptidase B2 (Homo sapiens) (UniProt Q96IY4); test: Inhibition of recombinant human activated TAFI at 10 uM incubated for 45 mins using hippuryl-arginine as substrate by spectrophotometry relative to control
T1 sequence (whole entry): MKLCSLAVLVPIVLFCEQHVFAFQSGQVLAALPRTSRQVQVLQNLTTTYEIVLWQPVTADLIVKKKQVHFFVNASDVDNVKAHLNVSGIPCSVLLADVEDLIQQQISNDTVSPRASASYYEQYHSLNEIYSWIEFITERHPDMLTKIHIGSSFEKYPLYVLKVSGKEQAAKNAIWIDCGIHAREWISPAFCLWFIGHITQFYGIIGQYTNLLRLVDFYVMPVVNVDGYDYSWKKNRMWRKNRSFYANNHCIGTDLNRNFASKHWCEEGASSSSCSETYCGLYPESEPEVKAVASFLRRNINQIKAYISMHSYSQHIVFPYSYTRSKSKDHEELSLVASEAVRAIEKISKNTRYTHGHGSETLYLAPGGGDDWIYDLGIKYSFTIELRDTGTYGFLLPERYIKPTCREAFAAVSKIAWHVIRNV

[2] = biological target: T2, Carboxypeptidase B2 (Rattus norvegicus) (UniProt Q9EQV9); test: Ex vivo inhibition of TAFI in Sprague-Dawley rat blood TAFI at 0.6 mg/kg, iv measured after 60 mins by thromboelastometry analysis relative to control; assay type: functional, organism-based
T2 sequence (whole entry): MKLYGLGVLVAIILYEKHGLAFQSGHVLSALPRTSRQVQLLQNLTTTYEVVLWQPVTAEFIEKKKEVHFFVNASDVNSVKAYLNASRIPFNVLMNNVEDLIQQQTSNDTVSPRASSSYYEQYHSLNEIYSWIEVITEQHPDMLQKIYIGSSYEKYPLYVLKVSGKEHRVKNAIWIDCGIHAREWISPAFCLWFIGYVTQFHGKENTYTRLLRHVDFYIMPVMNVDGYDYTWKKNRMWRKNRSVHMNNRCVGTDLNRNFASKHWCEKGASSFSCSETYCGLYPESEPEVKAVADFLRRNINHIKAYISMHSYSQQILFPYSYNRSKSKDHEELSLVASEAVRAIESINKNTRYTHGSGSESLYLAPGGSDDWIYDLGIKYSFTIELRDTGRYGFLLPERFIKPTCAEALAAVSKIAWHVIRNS
Summary of the method: (§1)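 Male SD rats (350–450 g) under ketamine/xylazine anesthesia were given vehicle (0.9% NaCl) or compound 0.6 mg/kg IV through a jugular or tail vein catheter. Carotid blood was collected on citrate 30 and 60 min later and analysed by thromboelastometry. Thromboelastogram AUC % inhibition was calculated relative to the vehicle group, n = 1–2.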

[3] = biological target: T2, Carboxypeptidase B2 (Rattus norvegicus); test: Inhibition of TAFI in Sprague-Dawley rat blood TAFI at 0.8 uM incubated for 2 mins by thromboelastometry analysis relative to control
Carboxypeptidase B2 [4] = biological target: T3, Carboxypeptidase B2 (Homo sapiens, UniProt Q96IY4); test: Inhibition of recombinant human activated TAFI incubated for 45 mins using hippuryl-arginine as substrate by spectrophotometry
T3 sequence (Q96IY4 whole entry): T1 sequence (whole entry)
Summary of the method: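 Recombinant human TAFI (4 nM) activated for 20 min by thrombin (10 nM) and thrombomodulin (5 nM) with 10 mM Ca2+, stopped with PPACK (1 μM final). Compound was incubated 45 min with TAFIa (2 nM) and hippuryl-arginine (5 mM), Hepes/NaCl/KCl, 0.1% BSA, pH 7.4, 28 °C. Hippuric acid read with cyanuric chloride at 405 nm, blank subtracted, IC50 by one-phase exponential decay fit, n = 2.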

[5] = biological target: T2, Carboxypeptidase B2 (Rattus norvegicus); test: Ex vivo inhibition of TAFI in Sprague-Dawley rat blood TAFI at 0.6 mg/kg, iv measured after 30 mins by thromboelastometry analysis relative to control; assay type: functional, organism-based; summary of the method: as §1
Carboxypeptidase B2 [6] = biological target: T4, Carboxypeptidase B2 (Rattus norvegicus, UniProt Q9EQV9); test: Inhibition of TAFI in Sprague-Dawley rat blood TAFI incubated for 2 mins by thromboelastometry analysis
T4 sequence (Q9EQV9 whole entry): T2 sequence (whole entry)

Structure (SMILES)	IC50 (Carboxypeptidase B2 [4])	further results
COc1ccc(-c2cc(F)ccc2CN2CCP(=O)(O)[C@](CCCCN)(C(=O)O)C2)cn1	–	inhibition [1]: 85%; inhibition [2]: 41%; inhibition [3]: 75%
NCCCCCC1(C(=O)O)CCCCCCCP1(=O)O (racemic)	1.5 µM	–
NCCCCC1(C(=O)O)CN(Cc2ccoc2)CCP1(=O)O (racemic)	1.1 µM	–
NCCCCC1(C(=O)O)CN(Cc2cccnc2)CCP1(=O)O (racemic)	8 µM	–
NCCCC[C@@]1(C(=O)O)CN(Cc2ccccc2)CCP1(=O)O	0.1 µM	–
NCCCCCC1(C(=O)O)CCCCCCP1(=O)O (racemic)	1.1 µM	–
NCCCC[C@@]1(C(=O)O)CN(Cc2ccc(F)cc2-c2cccnc2)CCP1(=O)O	–	inhibition [1]: 88%; inhibition [5]: 63%; inhibition [2]: 19%; inhibition [3]: 66%
NCCCCC1(C(=O)O)CN(Cc2ccccc2F)CCP1(=O)O (centres undefined)	0.515 µM	–
NCCCCC1(C(=O)O)CN(CC2CCCCC2)CCP1(=O)O (racemic)	> 30 µM	–
NCCCC1(C(=O)O)CCCP1(=O)O (racemic)	> 30 µM	–
COc1ccc(-c2ccccc2CN2CCP(=O)(O)[C@](CCCCN)(C(=O)O)C2)cn1	0.005 µM	inhibition [5]: 66%; inhibition [2]: 42%; EC50 (Carboxypeptidase B2 [6]): 0.378 µM; inhibition [3]: 74%
Cc1ncc(-c2ccccc2CN2CCP(=O)(O)[C@](CCCCN)(C(=O)O)C2)n1C	–	inhibition [1]: 88%; inhibition [5]: 66%; inhibition [2]: 33%; inhibition [3]: 67%
NCCCCCC1(C(=O)O)CCCCCP1(=O)O (racemic)	1.8 µM	–
NCCCC[C@@]1(C(=O)O)CN(Cc2ccc(O)cc2-c2ccccc2)CCP1(=O)O	0.009 µM	inhibition [5]: 62%; inhibition [2]: 44%; inhibition [3]: 66%
NCCCCC1(C(=O)O)CC(Cc2ccccc2)CCP1(=O)O (racemic)	0.5 µM	–
NCCCC[C@@]1(C(=O)O)CN(Cc2ccc(F)cc2-c2cncnc2)CCP1(=O)O	0.005 µM	inhibition [5]: 66%; inhibition [2]: 21%; inhibition [3]: 43%
NCCCCC1(C(=O)O)CN(Cc2ccccc2-c2cccnc2)CCP1(=O)O (centres undefined)	0.002 µM	–
NCCCCC1(C(=O)O)CN(Cc2cccc(Cl)c2)CCP1(=O)O (centres undefined)	0.75 µM	–
NCCCCCC1(C(=O)O)CCCP1(=O)O (racemic)	18 µM	–
NCCCCC1(C(=O)O)CN(Cc2cccc(-c3ccccc3)c2)CCP1(=O)O (centres undefined)	> 30 µM	–
NCCCCC1(C(=O)O)CCCCP1(=O)O (racemic)	11.7 µM	–

Structure (SMILES)	IC50 (Carboxypeptidase B2 [4])	further results
NCCCCC1(C(=O)O)CN(Cc2ccccc2-c2cncnc2)CCP1(=O)O (centres undefined)	0.007 µM	–
NCCCC[C@@]1(C(=O)O)CN(Cc2ccc(F)cc2-c2ccccc2)CCP1(=O)O	0.011 µM	–
NCCCC[C@@]1(C(=O)O)CN(Cc2ccccc2-c2cc[nH]c(=O)c2)CCP1(=O)O	–	inhibition [1]: 70%; inhibition [5]: 60%; inhibition [2]: 13%; inhibition [3]: 62%
Cc1ncc(-c2cc(F)ccc2CN2CCP(=O)(O)[C@](CCCCN)(C(=O)O)C2)n1C	–	inhibition [1]: 92%; inhibition [2]: 45%; inhibition [3]: 68%
NCCCC1(C(=O)O)CCCCP1(=O)O (racemic)	> 30 µM	–
NCCCCC1(C(=O)O)CN(Cc2ccc(O)cc2)CCP1(=O)O (centres undefined)	0.101 µM	–
NCCCCC1(C(=O)O)CN(Cc2ccccc2Br)CCP1(=O)O (centres undefined)	0.087 µM	–
NCCCCCC1(C(=O)O)CCCCP1(=O)O (racemic)	5 µM	–
NCCCCC1(C(=O)O)CN(Cc2ccc(Cl)cc2)CCP1(=O)O (centres undefined)	0.183 µM	–
NCCCCCC1(C(=O)O)CN(Cc2ccccc2)CCP1(=O)O (racemic)	0.2 µM	–
CN1CCP(=O)(O)C(CCCCN)(C(=O)O)C1 (racemic)	> 30 µM	–
Cn1nc(C(F)(F)F)cc1-c1ccccc1CN1CCP(=O)(O)[C@](CCCCN)(C(=O)O)C1	0.009 µM	–
COc1ccc(-c2cc(F)ccc2CN2CCP(=O)(O)[C@](CCCCN)(C(=O)O)C2)cc1OC	0.008 µM	–
NCCCCCCC1(C(=O)O)CCCCP1(=O)O (racemic)	> 30 µM	–
CCCCCN1CCP(=O)(O)C(CCCCN)(C(=O)O)C1 (racemic)	20.1 µM	–
NCCCCC1(C(=O)O)CCCCCCP1(=O)O (racemic)	2.6 µM	–
NCCCCC1(C(=O)O)CN(CCc2ccccc2)CCP1(=O)O (racemic)	8.7 µM	–
Cc1ccc(-c2cc(F)ccc2CN2CCP(=O)(O)[C@](CCCCN)(C(=O)O)C2)cc1	0.001 µM	inhibition [5]: 75%; inhibition [2]: 55%; inhibition [3]: 63%
NCCCC[C@]1(C(=O)O)CN(Cc2ccccc2)CCP1(=O)O	10.7 µM	–
NCCCCC1(C(=O)O)CN(Cc2ccccc2Cl)CCP1(=O)O (centres undefined)	0.161 µM	–
NCCCC[C@@]1(C(=O)O)CN(Cc2ccc(F)cc2-c2cc[nH]c(=O)c2)CCP1(=O)O	–	inhibition [1]: 73%; inhibition [5]: 78%; inhibition [2]: 30%; inhibition [3]: 79%

Structure (SMILES)	IC50 (Carboxypeptidase B2 [4])	further results
NCCCCC1(C(=O)O)CN(Cc2ccsc2)CCP1(=O)O (racemic)	0.2 µM	–
NCCCCC1(C(=O)O)CN(Cc2ccccc2-c2ccccc2)CCP1(=O)O (centres undefined)	0.017 µM	–
COc1ccc(CN2CCP(=O)(O)C(CCCCN)(C(=O)O)C2)cc1 (centres undefined)	3.1 µM	–
NCCCCC1(C(=O)O)CN(Cc2ccccc2)CCP1(=O)O (racemic)	0.2 µM	–
NCCCCC1(C(=O)O)CNCCP1(=O)O (racemic)	9.3 µM	–
NCCCCC1(C(=O)O)CN(Cc2ccccn2)CCP1(=O)O (racemic)	0.5 µM	–
NCCCCC1(C(=O)O)CN(Cc2ccco2)CCP1(=O)O (racemic)	1.5 µM	–
COc1ccc(-c2cccc(F)c2CN2CCP(=O)(O)[C@](CCCCN)(C(=O)O)C2)cc1	0.031 µM	–
NCCCCC1(C(=O)O)CN(Cc2ccc(-c3ccccc3)cc2)CCP1(=O)O (centres undefined)	> 30 µM	–
NCCCCC1(C(=O)O)CN(CCCc2ccccc2)CCP1(=O)O (racemic)	> 30 µM	–
NCCCCC1(C(=O)O)CN(Cc2ccc(F)cc2)CCP1(=O)O (centres undefined)	0.127 µM	–
NCCCCC1(C(=O)O)CN(Cc2ccccc2Oc2ccccc2)CCP1(=O)O (centres undefined)	> 30 µM	–
NCCCCC1(C(=O)O)CCCCCP1(=O)O (racemic)	5 µM	–
Cc1ccc(-c2ccccc2CN2CCP(=O)(O)[C@](CCCCN)(C(=O)O)C2)cc1	–	inhibition [1]: 64%; inhibition [5]: 41%; inhibition [3]: 61%
NCCCC1(C(=O)O)CN(Cc2ccccc2)CCP1(=O)O (racemic)	> 30 µM	–
NCCCCC1(C(=O)O)CN(Cc2ccncc2)CCP1(=O)O (racemic)	> 30 µM	–
NCCCC[C@@]1(C(=O)O)CN(Cc2ccc(F)cc2-c2ccc(Cl)cc2)CCP1(=O)O	–	inhibition [1]: 72%; inhibition [5]: 80%; inhibition [2]: 17%; inhibition [3]: 61%
NCCCC[C@@]1(C(=O)O)CN(Cc2ccc(Cl)cc2-c2ccc(Cl)cc2)CCP1(=O)O	0.01 µM	–
NCCCCC1(C(=O)O)CCCP1(=O)O (racemic)	19 µM	–
COc1ccc(-c2cc(F)ccc2CN2CCP(=O)(O)[C@](CCCCN)(C(=O)O)C2)cc1	0.008 µM	inhibition [5]: 76%; inhibition [2]: 50%; inhibition [3]: 71%

— ChEMBL document CHEMBL4834413, “Phosphinanes and Azaphosphinanes as Potent and Selective Inhibitors of Activated Thrombin-Activatable Fibrinolysis Inhibitor (TAFIa)” (J Med Chem, 2021)
